Active and inactive are the calls of the source. No cut-off for these calls is given here.
Key:
[1] = target: T1, C3a anaphylatoxin chemotactic receptor (Homo sapiens, UniProt Q16581); assay: Displacement of [125I]-C3a from C3AR in HMDMs by scintillation counting method
T1 sequence (Q16581 whole entry): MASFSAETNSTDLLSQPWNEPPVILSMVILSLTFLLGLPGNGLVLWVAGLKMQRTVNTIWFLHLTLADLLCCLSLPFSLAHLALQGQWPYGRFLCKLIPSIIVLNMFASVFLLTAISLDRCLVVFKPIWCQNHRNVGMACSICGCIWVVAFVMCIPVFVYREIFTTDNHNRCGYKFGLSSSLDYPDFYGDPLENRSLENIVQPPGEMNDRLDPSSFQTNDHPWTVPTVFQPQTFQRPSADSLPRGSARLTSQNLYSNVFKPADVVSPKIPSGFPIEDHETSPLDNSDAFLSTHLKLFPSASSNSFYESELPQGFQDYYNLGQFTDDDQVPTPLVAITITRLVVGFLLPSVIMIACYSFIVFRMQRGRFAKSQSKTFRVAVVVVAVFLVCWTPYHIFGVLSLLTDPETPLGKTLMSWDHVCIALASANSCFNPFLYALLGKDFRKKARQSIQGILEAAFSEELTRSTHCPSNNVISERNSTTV

[2] = target: T1, C3a anaphylatoxin chemotactic receptor; assay: Agonist activity against C3AR in HMDMs assessed as increase in intracellular calcium release by Fluo-3 AM dye based FLIPR assay relative to 1 uM C3a
[3] = target: T2, C3a anaphylatoxin chemotactic receptor (Homo sapiens) (UniProt Q16581)
T2 sequence (whole entry): T1 sequence (Q16581 whole entry)

[4] = target: T1, C3a anaphylatoxin chemotactic receptor; assay: Antagonist activity against C3AR in HMDMs assessed as inhibition of C3a-induced intracellular calcium release by Fluo-3 AM dye based FLIPR assay
[5] = target: T2, C3a anaphylatoxin chemotactic receptor (Homo sapiens); assay: Agonist activity against C3AR in C3a desensitized HMDMs assessed as increase in intracellular calcium release at 10 uM added 5 mins post C3a-induced desensitization by Fluo-3 AM dye based FLIPR; assay type: functional, cell-based
Method in brief: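 HMDMs desensitized with 300 nM C3a at t0, then given test agonist at 10 μM; calcium signal monitored on FLIPR after Fluo-3 AM loading (4 μM, 1 h, 37 °C) in HBSS with 2.5 mM probenecid, 20 mM HEPES, pH 7.4; excitation 495, emission 520 nm.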

[6] = target: T3, C5a anaphylatoxin chemotactic receptor 1 (Homo sapiens) (UniProt P21730); assay: Displacement of [125I]-C5a from C5AR in HMDMs 20 uM by scintillation counting method
T3 sequence (whole entry): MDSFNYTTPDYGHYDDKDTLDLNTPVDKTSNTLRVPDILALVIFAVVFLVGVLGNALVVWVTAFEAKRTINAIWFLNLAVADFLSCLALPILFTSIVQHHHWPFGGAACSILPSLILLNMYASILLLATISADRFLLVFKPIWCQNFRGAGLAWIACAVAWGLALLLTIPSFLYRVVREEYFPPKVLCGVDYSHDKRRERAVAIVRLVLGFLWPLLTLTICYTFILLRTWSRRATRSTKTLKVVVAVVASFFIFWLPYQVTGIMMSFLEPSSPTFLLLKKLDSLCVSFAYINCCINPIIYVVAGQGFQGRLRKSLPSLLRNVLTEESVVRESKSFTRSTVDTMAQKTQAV

[7] = target: T2, C3a anaphylatoxin chemotactic receptor (Homo sapiens); assay: Agonist activity against C3AR in HMDMs assessed as increase in IL-1beta mRNA expression at 300 nM incubated for 30 mins by qRT-PCR method
Method in brief: (§1)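 HMDMs (CSF-differentiated CD14+ blood monocytes, day 7) seeded at 1 × 10^6 mL−1 and adhered overnight, then stimulated 30 min at 0.3 μM. RNA extracted; qRT-PCR normalized to 18S rRNA; fold change relative to untreated control; mean ± SEM of three independent experiments.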

[8] = target: T2, C3a anaphylatoxin chemotactic receptor (Homo sapiens); assay: Agonist activity against C3AR in HMDMs assessed as increase in TNFalpha mRNA expression at 300 nM incubated for 30 mins by qRT-PCR method; method in brief: as §1
[9] = target: T2, C3a anaphylatoxin chemotactic receptor (Homo sapiens); assay: Agonist activity against C3AR in HMDMs assessed as increase in CCL3 mRNA expression at 300 nM incubated for 30 mins by qRT-PCR method; method in brief: as §1
[10] = target: T2, C3a anaphylatoxin chemotactic receptor (Homo sapiens); assay: Agonist activity against C3AR in HMDMs assessed as increase in IL-1beta mRNA expression at 300 nM incubated for 30 mins in presence of 30 mins pre-treatment with 10 uM (2-(2,2-Diphenylethoxy)acetyl)-L-arginine by qRT-PCR method
Method in brief: (§2)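 HMDMs seeded at 1 × 10^6 mL−1, adhered overnight, pretreated with C3aR antagonist (10 μM, 30 min), then stimulated 30 min at 0.3 μM. RNA extracted; qRT-PCR normalized to 18S rRNA; fold change relative to untreated control; mean ± SEM, three independent experiments.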

[11] = target: T2, C3a anaphylatoxin chemotactic receptor (Homo sapiens); assay: Agonist activity against C3AR in HMDMs assessed as increase in TNFalpha mRNA expression at 300 nM incubated for 30 mins in presence of 30 mins pre-treatment with 10 uM (2-(2,2-Diphenylethoxy)acetyl)-L-arginine by qRT-PCR method; method in brief: as §2
[12] = target: T2, C3a anaphylatoxin chemotactic receptor (Homo sapiens); assay: Agonist activity against C3AR in HMDMs assessed as increase in CCL3 mRNA expression at 300 nM incubated for 30 mins in presence of 30 mins pre-treatment with 10 uM (2-(2,2-Diphenylethoxy)acetyl)-L-arginine by qRT-PCR method; method in brief: as §2
[13] = target: T2, C3a anaphylatoxin chemotactic receptor (Homo sapiens); assay: Agonist activity against C3AR in HMDMs assessed as increase in intracellular calcium release up to 100 uM by Fluo-3 AM dye based FLIPR assay; assay type: functional, cell-based
Method in brief: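 Overnight-plated HMDMs (5 × 10^4/well) loaded with 4 μM Fluo-3 AM for 1 h at 37 °C, washed into HBSS with 2.5 mM probenecid, 20 mM HEPES, pH 7.4; compound range added and Ca2+ fluorescence read ≥60 s (495/520 nm) by FLIPR.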

[14] = target: T2, C3a anaphylatoxin chemotactic receptor (Homo sapiens); remark: listed apart in the source

Row | SMILES | IC50 [1] | IC50 [4] | further results
1 | N=C(N)NCCC[C@H](NC(=O)c1nc(C(c2ccccc2)c2ccccc2)[nH]c1-c1ccccc1)C(=O)O | 87 nM | – | EC50 [2]: > 31600 nM
2 | Cc1oc(C(c2ccccc2)c2ccccc2)nc1C(=O)N[C@@H](CCCNC(=N)N)C(=O)O | 11 nM | – | pEC50 [3]: Active
3 | Cc1c(C(=O)N[C@@H](CCCNC(=N)N)C(=O)O)nc(C(c2ccccc2)c2ccccc2)n1C | 31 nM | – | EC50 [2]: 40 nM
4 | N=C(N)NCCC[C@H](NC(=O)c1oc(C(c2ccccc2)c2ccccc2)nc1-c1ccccc1)C(=O)O | 110 nM | 2000 nM | –
5 | Cc1[nH]c(C(c2ccccc2)c2ccccc2)nc1C(=O)N[C@@H](CCCNC(=N)N)C(=O)O | 10 nM | – | EC50 [2]: 25.1 nM; Activity [5]: inactive; inhibition [6]: inactive; Activity [7]: Active; Activity [8]: Active; Activity [9]: Active; Activity [10]: inactive; Activity [11]: inactive; Activity [12]: inactive
6 | N=C(N)NCCC[C@H](NC(=O)c1noc(C(c2ccccc2)c2ccccc2)n1)C(=O)O | 54 nM | 1000 nM | –
7 | N=C(N)NCCC[C@H](NC(=O)c1nnc(C(c2ccccc2)c2ccccc2)o1)C(=O)O | 967 nM | 19000 nM | –
8 | N=C(N)NCCC[C@H](NC(=O)CSCC(c1ccccc1)c1ccccc1)C(=O)O | 8 nM | – | Activity [13]: inactive
9 | N=C(N)NCCC[C@H](NC(=O)COCC(c1ccccc1)c1ccccc1)C(=O)O | 10 nM | 1260 nM | Activity [13]: inactive
10 | N=C(N)NCCC[C@H](NC(=O)CCCC(c1ccccc1)c1ccccc1)C(=O)O | 96 nM | – | Activity [13]: inactive
11 | N=C(N)NCCC[C@H](NC(=O)CNCC(c1ccccc1)c1ccccc1)C(=O)O | 150 nM | – | Activity [13]: inactive
12 | Cc1nc(C(c2ccccc2)c2ccccc2)n(C)c1C(=O)N[C@@H](CCCNC(=N)N)C(=O)O | 1140 nM | – | pIC50 [14]: inactive; pEC50 [3]: inactive
13 | N=C(N)NCCC[C@H](NC(=O)c1nc(C(c2ccccc2)c2ccccc2)no1)C(=O)O | 12 nM | 1000 nM | –
14 | N=C(N)NCCC[C@H](NC(=O)c1coc(C(c2ccccc2)c2ccccc2)n1)C(=O)O | 19 nM | – | –
15 | Cc1nc(C(c2ccccc2)c2ccccc2)oc1C(=O)N[C@@H](CCCNC(=N)N)C(=O)O | 100 nM | 3980 nM | –

From ChEMBL document CHEMBL3352379, “Potent heterocyclic ligands for human complement c3a receptor” (J Med Chem, 2014)
